The source made the active and inactive calls.
Key:
[1] = biological target: Neurogenic locus notch homolog protein 1 (Homo sapiens) (UniProt P46531); assay: Inhibition of NOTCH1 signalling in human KOPTK1 cells harboring activating Notch1 gene mutations assessed as reduction in N1Val protein expression at 2.5 uM incubated for 36 hrs by Western blot analysis; assay type: cell-based
Outline: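 KOPTK1 cells exposed 36 h to 2.5 μM compound or DMSO; endogenous activated Notch1 intracellular domain (N1Val) detected by Western blot with β-actin loading control; relative levels quantified by optical densitometry versus DMSO.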

[2] = biological target: Neurogenic locus notch homolog protein 1 (Homo sapiens) (UniProt P46531); assay: Inhibition of NOTCH1 signalling in human KOPTK1 cells harboring activating Notch1 gene mutations assessed as reduction in DELTEX1 mRNA expression at 2.5 uM incubated for 36 hrs by RT-PCR analysis; assay type: cell-based
Outline: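 DELTEX1 (DTX1) relative gene expression measured in KOPTK1 cells after 36 h with 2.5 μM compound or DMSO vehicle; three independent experiments in triplicate, mean ± SEM.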

[3] = test system: KOPTK1; assay: Antiproliferative activity against human KOPTK1 cells harboring activating Notch1 gene mutations assessed as reduction in cell viability incubated for 36 hrs by MTS assay; assay type: functional, cell-based; conditions: KOPTK1, 36 h
Outline: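 Dose–response MTS proliferation assay in KOPTK1 cells at 0, 0.5, 1, 2.5, 5, 10, 20 and 50 μM for 36 h; IC50 taken as half-maximal growth-inhibitory concentration; three independent experiments in triplicate, mean ± SD.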

[4] = test system: KOPTK1; assay: Antiproliferative activity against human KOPTK1 cells harboring activating Notch1 gene mutations assessed as reduction in cell viability at 2.5 uM incubated for 36 hrs by MTS assay; assay type: functional
Outline: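 Single-point MTS viability screen in KOPTK1 T-ALL cells: 2.5 μM compound or DMSO vehicle for 36 h; viability expressed relative to DMSO; 30% viability decrease used as screening threshold; two independent experiments in triplicate, mean ± SEM.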

[5] = test system: KOPTK1; assay: Induction of cell death in human KOPTK1 cells harboring activating Notch1 gene mutations assessed as increase in p27kip protein expression at 2.5 uM incubated for 36 hrs by Western blot analysis; assay type: functional, cell-based
Outline: (§1)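 Western blot of KOPTK1 lysates probed for p27kip, full-length and cleaved PARP, β-actin as loading control.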

[6] = test system: KOPTK1; assay: Induction of cell death in human KOPTK1 cells harboring activating Notch1 gene mutations assessed as increase in cleaved PARP protein expression at 2.5 uM incubated for 36 hrs by Western blot analysis; assay type: functional, cell-based; outline: as §1
[7] = test system: HaCaT; assay: Antiproliferative activity against immortalized human HaCaT cells assessed as reduction in cell viability at 2.5 uM incubated for 36 hrs by MTS assay; assay type: functional, cell-based
[8] = test system: Jurkat; assay: Antiproliferative activity against human Jurkat cells assessed as reduction in cell viability at 2.5 uM incubated for 36 hrs by MTS assay; assay type: functional, cell-based

Sequence of Neurogenic locus notch homolog protein 1 (Homo sapiens) (P46531 whole entry, the tested form may be a part): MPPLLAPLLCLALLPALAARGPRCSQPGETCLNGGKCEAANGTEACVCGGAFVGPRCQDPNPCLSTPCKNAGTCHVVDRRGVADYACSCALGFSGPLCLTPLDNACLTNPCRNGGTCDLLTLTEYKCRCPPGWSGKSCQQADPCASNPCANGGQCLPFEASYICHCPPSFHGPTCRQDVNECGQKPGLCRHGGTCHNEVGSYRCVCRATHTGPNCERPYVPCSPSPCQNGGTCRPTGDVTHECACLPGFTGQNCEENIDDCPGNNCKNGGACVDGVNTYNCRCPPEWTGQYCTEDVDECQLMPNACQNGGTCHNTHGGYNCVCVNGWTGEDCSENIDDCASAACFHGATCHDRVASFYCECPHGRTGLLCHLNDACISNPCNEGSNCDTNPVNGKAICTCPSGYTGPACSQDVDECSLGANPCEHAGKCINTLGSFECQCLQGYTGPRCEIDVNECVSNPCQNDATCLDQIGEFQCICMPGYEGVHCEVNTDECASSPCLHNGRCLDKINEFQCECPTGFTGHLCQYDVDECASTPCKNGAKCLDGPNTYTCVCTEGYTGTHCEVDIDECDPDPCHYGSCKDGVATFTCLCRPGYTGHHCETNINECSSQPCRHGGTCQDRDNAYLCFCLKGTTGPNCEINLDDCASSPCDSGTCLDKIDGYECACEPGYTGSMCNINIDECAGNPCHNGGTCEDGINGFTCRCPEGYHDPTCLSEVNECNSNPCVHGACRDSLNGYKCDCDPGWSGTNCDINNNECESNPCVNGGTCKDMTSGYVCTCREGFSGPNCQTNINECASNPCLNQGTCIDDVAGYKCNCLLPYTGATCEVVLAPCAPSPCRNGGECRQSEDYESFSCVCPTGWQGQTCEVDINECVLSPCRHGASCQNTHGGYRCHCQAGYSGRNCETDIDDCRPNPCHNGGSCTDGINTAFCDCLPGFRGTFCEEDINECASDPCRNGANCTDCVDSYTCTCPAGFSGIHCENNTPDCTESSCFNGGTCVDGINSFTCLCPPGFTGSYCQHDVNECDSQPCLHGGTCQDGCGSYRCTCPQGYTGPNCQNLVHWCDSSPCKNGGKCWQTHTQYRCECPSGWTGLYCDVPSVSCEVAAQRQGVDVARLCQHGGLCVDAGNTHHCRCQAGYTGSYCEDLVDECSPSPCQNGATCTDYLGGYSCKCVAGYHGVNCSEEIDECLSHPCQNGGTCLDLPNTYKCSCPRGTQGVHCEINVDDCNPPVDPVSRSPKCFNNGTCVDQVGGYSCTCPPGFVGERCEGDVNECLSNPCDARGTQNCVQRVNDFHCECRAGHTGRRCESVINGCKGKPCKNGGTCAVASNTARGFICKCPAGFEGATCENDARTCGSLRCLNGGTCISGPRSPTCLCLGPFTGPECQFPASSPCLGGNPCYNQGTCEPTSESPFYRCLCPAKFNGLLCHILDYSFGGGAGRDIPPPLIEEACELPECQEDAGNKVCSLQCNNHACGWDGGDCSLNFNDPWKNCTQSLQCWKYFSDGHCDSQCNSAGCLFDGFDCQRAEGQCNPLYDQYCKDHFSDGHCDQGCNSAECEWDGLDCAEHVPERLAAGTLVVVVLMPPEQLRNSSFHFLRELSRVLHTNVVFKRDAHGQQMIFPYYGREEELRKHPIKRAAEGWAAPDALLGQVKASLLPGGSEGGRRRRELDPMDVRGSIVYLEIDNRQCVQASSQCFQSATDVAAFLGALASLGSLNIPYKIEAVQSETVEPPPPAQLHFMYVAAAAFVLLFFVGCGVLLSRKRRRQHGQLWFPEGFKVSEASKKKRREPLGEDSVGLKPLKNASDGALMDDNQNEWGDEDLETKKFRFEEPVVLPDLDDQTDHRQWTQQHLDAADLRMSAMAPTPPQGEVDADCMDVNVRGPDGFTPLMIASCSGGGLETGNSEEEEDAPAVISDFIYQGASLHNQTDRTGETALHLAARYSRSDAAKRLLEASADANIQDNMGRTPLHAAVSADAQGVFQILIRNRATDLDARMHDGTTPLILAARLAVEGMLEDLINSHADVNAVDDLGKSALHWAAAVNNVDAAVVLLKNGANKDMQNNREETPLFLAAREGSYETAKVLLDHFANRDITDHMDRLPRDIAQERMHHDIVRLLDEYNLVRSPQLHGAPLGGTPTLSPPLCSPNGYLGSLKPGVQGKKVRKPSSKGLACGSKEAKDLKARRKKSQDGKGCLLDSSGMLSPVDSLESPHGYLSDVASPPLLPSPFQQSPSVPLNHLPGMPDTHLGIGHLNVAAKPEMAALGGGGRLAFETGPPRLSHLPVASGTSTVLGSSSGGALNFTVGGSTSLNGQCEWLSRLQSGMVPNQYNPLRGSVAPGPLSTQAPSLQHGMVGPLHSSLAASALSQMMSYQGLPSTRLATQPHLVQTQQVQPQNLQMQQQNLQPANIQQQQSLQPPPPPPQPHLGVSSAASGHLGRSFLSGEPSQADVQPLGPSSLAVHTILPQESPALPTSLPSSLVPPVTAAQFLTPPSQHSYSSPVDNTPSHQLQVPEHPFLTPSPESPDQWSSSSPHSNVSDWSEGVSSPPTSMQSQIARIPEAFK

In the case of `COc1ccc(C(=O)/C=C/c2ccc(O)cc2)c(O)c1`, the inhibition [1] is reported as “Active”, the inhibition [2] is reported as “Active” and the IC50 [3] is reported as 1910 nM. For the same compound, the Activity [4] was “>=30%”.
`COc1ccc(C(=O)/C=C/c2ccc(O)c(C)c2)c(O)c1` was tested, and the inhibition [1] was “Active”, the inhibition [2] was “Active” and the Activity [5] was “Active”. For the same compound, the Activity [6] was “Active” and the Activity [4] was “>=30%”.
For `Cc1ccc(C(=O)/C=C/c2ccc(O)cc2)cc1`, the inhibition [1] was “Active”, the inhibition [2] was “Active” and the Activity [5] was “Active”. For the same compound, the Activity [6] was “inactive”, the IC50 [3] was 3830 nM and the Activity [4] was “>=30%”.
With `COc1ccc(C(=O)C2CCc3cc(O)ccc3C2)c(O)c1` (racemic) the inhibition [1] was “Active”, the inhibition [2] was “Active” and the Activity [5] was “Active”. The Activity [6] was “inactive”, the IC50 [3] was 2460 nM and the Activity [4] was “>=30%”.
For `COc1ccc2c(c1)CCC(C(=O)c1ccc(OC)cc1OC)C2` (racemic), the Activity [7] was “Active”, the inhibition [1] was “Active” and the inhibition [2] was “Active”. The Activity [5] was “inactive”, the Activity [6] was “Active” and the IC50 [3] was 1370 nM. For the same compound, the Activity [8] was “Active” and the Activity [4] was “>=30%”.
In the case of `COc1ccc2c(c1)CC(C(=O)c1ccc(OC)cc1OC)CC2` (racemic), the Activity [7] is reported as “Active”, the inhibition [1] is reported as “Active” and the inhibition [2] is reported as “Active”. The Activity [5] was “inactive”, the Activity [6] was “Active” and the IC50 [3] was 720 nM. The Activity [8] was “Active” and the Activity [4] was “>=30%”.
